Like-named read-outs stand apart in the source and are kept apart here.

The values below come from paper PMC6226330 (ACS Infectious Diseases, 2018).

One data set deals with J774 murine macrophages. In words: In vitro uptake of 2-[18F]F-PABA by mammalian cells. The class given is cell-based. A digest of the protocol:
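J774.1 murine macrophages were cultured in RPMI GlutaMAX with 10% heat-inactivated FBS at 37 °C, 5% CO2. Tracer accumulation was gamma-counted in parallel with bacterial strains. At least six replicates were run. Values were expressed as percentage or normalized to total protein (Bradford).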

For data set [1], the system named is S. aureus. In words: Compartment PK model of dynamic 2-[18F]F-PABA PET data. The following applies: after 2 h, simulation with compartment PK model. The class given is in vivo, rat. A digest of the protocol: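 Dynamic PET data came from blood and the infected right triceps of S. aureus-infected rats. Specific and nonspecific activities at the sites were then simulated.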

The subject of data set [2] is S. aureus (Newman). In words: Rat triceps infection versus sterile inflammation model, PET/CT and ex vivo. The class given is in vivo. The following applies: for infected triceps to inflamed triceps ratio: PET; for PET signal at infection site versus sterile inflammation: [18F]FDG PET, 60–80 min postinjection, P = 0.2, n = 4. A digest of the protocol:
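Rats received live S. aureus Newman (50 μL) in the right triceps and heat-killed bacteria in BHI (50 μL) in the left. After 20–24 h, tracer was given IV and dynamic PET/CT run up to 120 min. Uptake was %ID/cc, with blood taken from the left ventricle (n = 7, mean ± SEM). Ex vivo gamma counting gave %ID/g (n = 6). Groups were compared by two-tailed Mann-Whitney U test.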

The subject of data set [3] is S. aureus. In words: In vitro uptake of 2-[18F]F-PABA by S. aureus. The data set is classed as cell-based. The essentials: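 Cells were incubated with 10 kBq/mL 2-[18F]F-PABA at 37 °C with rapid agitation, with graded PABA concentrations for blocking. Cells were then pelleted, washed three times in PBS, and gamma-counted. At least six replicates were run per point. Data were expressed as percentage or normalized to total protein (Bradford).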

The next data set relates to MSSA and MRSA. The data set is classed as in vivo, rat. A digest of the protocol: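 Female Sprague-Dawley rats (10 weeks) received 50 μL S. aureus Newman (MSSA) in the right triceps and MRSA ATCC BAA1762 in the left triceps, each at 8 log10 CFU. Oxacillin began 2–4 h after infection: 4 subcutaneous 200 mg/kg doses over 20 h. Tracer was 22.2–44.4 MBq in saline by tail-vein catheter under anesthesia. PET/CT was done 2–4 h after the last dose.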

Data set [4] relates to S. aureus. The data set is classed as in vivo, rat. The following applies: tracer containing 2 mg 19F-PABA, two hours after injection, ex vivo. A digest of the protocol: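 Rats carried live S. aureus Newman in the right triceps and heat-killed bacteria in BHI in the left triceps (sterile inflammation). They received 29.6–37 MBq tracer spiked with 2 mg 19F-PABA via the tail vein. At 2 h animals were sacrificed. Organ radioactivity was gamma-counted and bacterial load determined by plating and CFU enumeration.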

For data set [5], the system named is S. aureus (Newman). Put plainly: Mouse S. aureus thigh infection model, PET and ex vivo biodistribution. The class given is in vivo.
In the next data set the test system is MRSA. In words: Bacterial burden ex vivo. The following applies: four doses of 200 mg/kg subcutaneously over 20 h; untreated 9.0 ± 0.2. The class given is in vivo, rat.
The next data set concerns MSSA. Put plainly: Bacterial burden ex vivo. The settings on record: four doses of 200 mg/kg subcutaneously over 20 h; untreated 8.4 ± 0.1. The data set is classed as in vivo, rat.
The mark [6] stands for this setting: group not treated with oxacillin.
The mark [7] stands for this setting: oxacillin-treated, four doses of 200 mg/kg.

`Nc1ccc(C(=O)O)c([18F])c1` [2-[^18F]F-PABA, 2-[^18F]fluoro-p-aminobenzoic acid]: the “accumulation in mammalian cells” value in the data set with J774 murine macrophages is listed as “not in mammalian cells”. In the data set with S. aureus [1], the “share of total activity at site of infection from specific accumulation” value is reported as around 60%. Besides, the “infected triceps to inflamed triceps ratio” value in the data set on S. aureus (Newman) [2] (60 min) is 5.52; in the data set on S. aureus (Newman) [2] (120 min) it was 7.95; with S. aureus (Newman) [2] (after 10 min) it was around 2 fold. For the same compound, the “signal in infected triceps compared to inflamed muscle” value in the data set with S. aureus (Newman) [2] (post-mortem ex vivo analysis, %ID/g) stood at 4.30 ± 0.82. Moreover, the “accumulation in viable versus heat-killed bacteria” value in the data set on S. aureus [3] (S. aureus ATCC 29213) is “rapidly accumulated in viable cells but not in heat-killed bacteria”. Besides, in the data set with S. aureus [3] (four MSSA and six MRSA clinical strains), the “accumulation in clinical strains” value was “accumulates in all the clinical strains tested”. Further, the “PET signal in left triceps (MRSA infection)” value turned out to be 0.096 ± 0.039 %ID/cc in the data set with MSSA and MRSA (setting [6]); 0.079 ± 0.036 %ID/cc in the data set on MSSA and MRSA (setting [7]). Moreover, the “PET signal in right triceps (MSSA infection)” value in the data set on MSSA and MRSA (setting [6]) came to 0.087 ± 0.041 %ID/cc; in the data set with MSSA and MRSA (setting [7]), 0.025 ± 0.015 %ID/cc. Moreover, in the data set with S. aureus [4], the “ratio of 2-[18F]F-PABA in infected triceps compared to inflamed muscle” value is listed as 9.38 ± 2.43. The “tracer level in infected versus uninfected thighs” value in the data set on S. aureus (Newman) [5] (mouse thigh infection) is listed as “significantly higher levels of tracer were found in the infected thighs than in uninfected thighs”. The elimination entry in the data set on S. aureus (Newman) [5] (mouse, PET and ex vivo tissue analysis) is recorded as “rapidly eliminated mainly through renal clearance”.

`OC[C@H]1OC(O)[C@H]([18F])[C@@H](O)[C@@H]1O` (stereo partly shown) [[^18F]FDG, [^18F]fluorodeoxyglucose, reference compound]: the “PET signal at infection site versus sterile inflammation” value with S. aureus (Newman) [2] is given as “not significantly different”; with S. aureus (Newman) [2] (listed as [^18F]F-FDG) it was “no difference”.

Turning to `Cc1onc(-c2ccccc2)c1C(=O)N[C@@H]1C(=O)N2[C@@H]1SC(C)(C)[C@@H]2C(=O)O` [oxacillin], the “bacterial burden in left triceps (MRSA infection)” value in the data set on MRSA was determined as 8.2 ± 0.3 log10 CFU/g. In addition, the “bacterial burden in right triceps (MSSA infection)” value in the data set with MSSA is 6.4 ± 0.4 log10 CFU/g.
